Screens as filed in PubChem.
Hits are enriched below; roughly 3.3% of the tested compounds scored in any of these assays.
DENV2 CPE rescue: inhibitors of DENV2 cytopathic effect; AID 651640; actives 1.7% (n = 350,000); DENV2-infected cells, cytopathic effect rescue, plate reader; CPE inhibition, % at 9.99 µM; in the data active means CPE inhibition above about 20%, passing the limit was not always enough; inconclusive means no clear call, values can overlap the other calls; tested in BHK-21 cells;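 further: 0% = median of neutral control wells and 100% = median of positive control wells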
E-selectin induc: E-selectin induction on HUVECs; P16581; HUVEC E-selectin immunofluorescence imaging; normalized: neutral wells 0, TNF-alpha wells 100; activation, % at 7.58 µM; actives 0.37% (n = 260,000);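 active means mean E-selectin-positive cell signal at least 10% of the positive control, reached in at least 60% of replicates, without over 20% cell loss; inconclusive means no rule given, readout overlaps actives, possibly toxicity-flagged; inactive means the rest, including those meeting only one limit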
Target sequence (P16581 whole entry, looked up): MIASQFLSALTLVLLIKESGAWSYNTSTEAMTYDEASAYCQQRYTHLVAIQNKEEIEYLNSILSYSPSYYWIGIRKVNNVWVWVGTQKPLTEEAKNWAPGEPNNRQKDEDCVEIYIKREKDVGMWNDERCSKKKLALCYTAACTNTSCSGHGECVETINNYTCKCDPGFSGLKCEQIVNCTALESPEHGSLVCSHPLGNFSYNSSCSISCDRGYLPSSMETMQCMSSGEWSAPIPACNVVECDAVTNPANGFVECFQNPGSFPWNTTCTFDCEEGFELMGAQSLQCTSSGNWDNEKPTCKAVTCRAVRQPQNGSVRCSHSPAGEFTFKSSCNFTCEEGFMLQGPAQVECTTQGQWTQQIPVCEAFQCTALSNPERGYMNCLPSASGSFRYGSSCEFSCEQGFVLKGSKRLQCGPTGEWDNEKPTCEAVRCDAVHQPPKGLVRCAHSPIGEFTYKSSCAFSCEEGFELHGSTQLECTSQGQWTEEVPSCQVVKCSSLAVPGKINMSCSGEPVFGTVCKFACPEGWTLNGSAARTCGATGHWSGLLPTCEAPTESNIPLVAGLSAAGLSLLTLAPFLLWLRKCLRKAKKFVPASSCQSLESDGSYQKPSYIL
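Test system – human umbilical vein endothelial cells (HUVEC), E-selectin induction · Input – 3,000 HUVEC seeded per well · Buffer or medium – EGM-2, gelatin · Compound dosing – single-point compound dose · Detection – immunofluorescence imaging · Measure – percent E-selectin-positive cells · Controls – TNF-alpha high, DMSO low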
PglD inh: PglD (C. jejuni) enzyme inhibition; purified PglD enzyme, DTNB colorimetric CoA detection; inhibition, % at 12.5 µM; actives 0.098% (n = 360,000); in the data active means inhibition above about 16%, passing the limit was not always enough; inconclusive means no clear call, values can overlap the other calls
Xi reactivation: X-chromosome reactivation activator; XiGFP mouse fibroblasts, % GFP-positive cells imaging, 3 d; cells co-treated with 5-aza-dC sensitizer; scaled so ellipticine positive control = 100%; activation, % at 7.58 µM; actives 0.055% (n = 360,000); AID 743238;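 active means mean normalized replicate activation at least 10% and every replicate at or above 10%; inconclusive means only one of the two criteria met; inactive means mean below 10% and not all replicates reach 10%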;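 further: 0% = median of on-plate neutral control wells and 100% = ellipticine 6 µM median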
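assay system = SV40-immortalized XiGFP fibroblast cells, line 68-5-11 | buffer or medium = DMEM plus 5-aza-dC sensitizer | doses = single-point pinned compound dosing | times = 3-day compound exposure, then 15 min fixation at room temperature | benchmarks = positive control ellipticine, 6 µM final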
FGF22 binding: FGF22 (human) thermal shift binding. actives 1.5% (n = 340,000). recombinant FGF22 thermal shift, SYPRO orange fluorescence; percent of sucrose octasulfate shift, DMSO zero. activity (Tm shift, normalised), % at 9.99 µM. Q9HCT0;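 active means mean Tm shift, scaled 0 neutral to 100 positive control, at about 1.3% or above, every replicate too, limit read from the data; inconclusive means no clear call, values can overlap the other calls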
C2C12 statin: suppressors of simvastatin-induced myotoxicity in C2C12 myotubes. ATP luminescence, 48 h; scaled: DMSO 0, geranylgeraniol control 100. rescue of ATP level, % at 7.49 µM. actives 0.78% (n = 330,000). AID 602340;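 active means mean ATP rescue above about 67%, or every replicate alone reaching that limit, limit read from the data, passing the limit was not always enough; inconclusive means no clear call, values can overlap the other calls; inactive means mean under the limit and some replicate under it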;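 further: myotubes were challenged with 10 µM simvastatin during compound exposure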
Numbers without * were called inactive; u = inconclusive; x = not tested or not shown; ! = a repeat was not active.

SMILES | DENV2 CPE rescue | E-selectin induc | PglD inh | Xi reactivation | FGF22 binding | C2C12 statin
O=C(CCN1CCc2ccccc21)c1ccc2c(c1)OCCO2 | x | x | -3 | x | x | 115*
CC1NC(=S)N(C2CCCCC2)C1=O (stereo not given) | 11 | 2 | x | 0 | 43* | x
O=C(c1ccc(Br)cc1)c1sc(N2CCOCC2)nc1-c1ccccc1 | 2 | 0 | x | 0 | 0 | x
O=C(O)CCC(C(=O)O)n1c(O)c(C2=c3ccccc3=NC2=O)sc1=S (stereo not given) | x | x | -4 | x | x | 112*
c1ccc2oc(-c3ccc4nc[nH]c4c3)nc2c1 | x | x | 1 | x | x | -1
FC(F)(F)c1ccc2c(c1)N1CCCC1CN2 (stereo not given) | x | 58* | x | 0 | 0 | 7
C/C=C/c1ccc([C@H]2[C@@H](CNS(C)(=O)=O)N(CC3CCCC3)[C@H]2CO)cc1 | 51* | 0 | 8 | 0 | 0 | 15
C[C@H](CO)N1C[C@H](C)[C@@H](CN(C)C(=O)C2CC2)Oc2cc(C#Cc3ccccn3)ccc2S1(=O)=O | -6 | 0 | -1 | -1 | -1 | -8
C[C@@H]1CN([C@H](C)CO)C(=O)c2cccc(NC(=O)Nc3ccc(F)cc3)c2O[C@@H]1CN(C)S(=O)(=O)c1cn(C)cn1 | x | 80* | x | 0 | x | -5
CCC1CN(S(=O)(=O)c2ccc3c(c2)NC(=O)CC(=O)N3)c2cc(Cl)ccc2O1 (stereo not given) | 23* | 3 | 5 | 0 | 0 | 23
COc1ccccc1-c1cn(CC[C@@H]2CC[C@H](NC(=O)c3cnccn3)[C@H](CO)O2)nn1 | -2 | 0 | -2 | 0 | 0 | -1
O=C(CCc1ccccc1)Nc1ccccc1C(F)(F)F | 0 | x | -3 | 0 | 44* | x
COc1cc(C(=O)Nc2nc3ccc(S(C)(=O)=O)cc3s2)cc(OC)c1C | 3 | 0 | -2 | 1 | 0 | 32
CC(=O)Nc1ccc(S(=O)(=O)Oc2ccc(N3C(=O)C4CCCCC4C3=O)cc2)cc1 (stereo not given) | x | -2 | 2 | x | x | 124*
COc1ccc(/C=C/C(=O)Nc2ccccc2C(=O)NCC(c2ccc(OC)cc2)N(C)C)cc1 (stereo not given) | 1 | x | -1 | 0 | -1 | -25
O=C(Nc1ccc(F)cc1)Nc1ccccc1NS(=O)(=O)c1cccs1 | 3 | 2 | 4 | 0 | 49* | x
C[C@H]1CCCCO[C@@H](CN(C)C(=O)c2ccncc2)[C@@H](C)CN([C@@H](C)CO)C(=O)c2cc(NC(=O)NC3CCCCC3)ccc2O1 | 21* | 0 | -1 | 0 | 0 | x
COCCNc1ncnc2c1ncn2[C@H]1CN(Cc2ccc(F)cc2)C[C@@H](CO)O1 | 40* | 0 | -1 | 0 | 0 | 2
CC1CN(C(=O)c2cc3cc([N+](=O)[O-])ccc3oc2=O)CC(C)O1 (stereo not given) | 5 | 0 | 0 | x | 0 | -9
CC(Oc1ccc2c(-c3ccccc3)cc(=O)oc2c1)C(=O)NCCN1CCOCC1 (stereo not given) | -5 | 1 | -5 | 0 | 43* | 0
COc1ccc2cc(CN(CC3CCCO3)C(=S)NCc3ccco3)c(=O)[nH]c2c1 (stereo not given) | -5 | x | x | 0 | 43* | x
C[C@@H]1CN([C@@H](C)CO)C(=O)c2c(c3ccccc3n2C)-c2ccccc2CO[C@H]1CN(C)Cc1cccc(C(=O)Nc2ccccc2N)c1 | -4 | 0 | x | 0 | 0 | x
C[C@@H]1COCn2nncc2CC[C@@H](Cc2ccc(Cl)cc2)C(=O)N1 | x | x | x | 0 | x | x
CCCNC(=O)C[C@H]1CC[C@H]2[C@@H](COC[C@H](O)CN2C(=O)Nc2ccccc2OC)O1 | 21* | 0 | 1 | 0 | 0 | -6
COc1ccc(CN2[C@H](CO)[C@@H]3c4ccccc4N(C(=O)Nc4ccccc4)C[C@@H]32)cc1 | -5 | 0 | 5 | 0 | 0 | 13
SMILES | DENV2 CPE rescue | E-selectin induc | PglD inh | Xi reactivation | FGF22 binding | C2C12 statin
CC(=O)c1cc(C#N)c(Oc2ccc(Cl)cc2Cl)nc1C | x | x | -7 | x | x | 167*
Cc1ccc(S(=O)(=O)N[C@@H]2CC[C@@H](CCNC(=O)Nc3ccc(Cl)cc3)O[C@H]2CO)cc1 | 4 | 0 | 0 | 0 | 0 | -4
COc1ccc(NC(=O)CSc2nnc(NC(=O)c3ccccc3C(=O)O)s2)cc1 | 5 | -1 | -7 | 0 | 43* | 7
CCCC(=O)Nc1cc(C(=O)O)ccc1Sc1ccc(C)cc1 | 3 | 5 | x | 0 | 43* | x
NNC(=O)COc1cccc2cccnc12 | x | x | 4 | x | x | 122*
CCC(=O)Nc1ccc2c(c1)C(=O)N(C)[C@@H]1CC[C@H](CC(=O)N[C@@H](C)c3ccccc3)O[C@@H]1CO2 | 139* | 0 | 2 | 0 | 0 | -5
Cc1ccc(C(=O)c2cncc(Br)c2)cc1 | x | x | 6 | x | x | 5
CC(C)CC#Cc1cnc2c(c1)C(=O)N([C@@H](C)CO)C[C@H](C)[C@H](CN(C)Cc1ccc(C(=O)O)cc1)O2 | 78* | 0 | -2 | 0 | 0 | -1
COCC(=O)N1CC2(C1)CN(C(=O)NC1CCCC1)[C@H](CO)c1c2c2ccc(OC)cc2n1C | 68* | 0 | x | 0 | x | x
Cc1ccc(S(=O)(=O)N[C@@H]2CC[C@@H](CCNS(=O)(=O)Cc3ccccc3)O[C@H]2CO)cc1 | 7 | 0 | 3 | 0 | 0 | 1
COc1ccc(CC2(c3ccccc3)NC(=O)NC2=O)cc1 (stereo not given) | 4 | 0 | -2 | 0 | 43* | 2
O=C(Nc1ccccc1)c1[nH]ncc1[N+](=O)[O-] | x | x | 0 | x | x | x
CCOC(=O)Cn1c(=NC(=O)c2ccc([N+](=O)[O-])s2)sc2ccccc21 | 0 | 4 | x | 18* | 0 | x
